The values below come from PMC6467359 (Toxicological Research, 2019).

For series [1], the system named is ovarian cancer cell line A2780. Particulars: read-out: half maximal inhibitory concentration (IC50); A2780 ref 9; cited from earlier work.
In a further series the test system is WI-38 cells. Kind of series: MTT assay of cell viability, WI-38 lung fibroblasts. The class given is cell-based, human. The note with it: for IC50: read-out: IC50 value, WI-38 cells. The procedure, abridged: (§1)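 Untransformed human fibroblasts (CCD-986Sk skin, WI-38 lung) in MEM with 10% FCS were seeded at 1 × 10^4 cells/well, cultured overnight, then exposed to graded concentrations, or to 0.1% DMSO control, for 24 hr at 37°C, 5% CO2. MTT was added for 3 hr, formazan was dissolved in DMSO, and A560 was read. Survival was expressed relative to control, and IC50 was taken from the viability-versus-concentration plot; three independent repeats.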

A further series relates to BCL2. Kind of series: RT-qPCR transcript expression in SKOV-3 cells, BCL2. Particulars: SKOV-3, 24 hr, 18.502 μM, p < 0.01. The class given is cell-based, human. The procedure, abridged:
(§2)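 SKOV-3 cells were seeded at 5 × 10^5 in 5 mL flasks and treated for 24 hr in 0.1% DMSO (vehicle control). Total RNA was column-extracted. One-step SYBR RT-qPCR used 20 ng RNA and 0.4 μM each primer: RT at 42°C for 5 min, 95°C for 10 s, then 40 cycles of 95°C 10 s / 60°C 30 s, with melt-curve check. Expression was normalised to GAPDH and compared with control; three independent repeats, one-way ANOVA with Tukey test.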
(Quantitative PCR measures a nucleic acid by following its amplification.)

The next series concerns caspase-9. Kind of series: Caspase-9 colorimetric activity assay in treated SKOV-3 cells. The class given is cell-based, human. Particulars: SKOV-3, 24 hr. The procedure, abridged:
(§3)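 SKOV-3 cells (McCoy's 5A, 10% FCS, 37°C, 5% CO2) were seeded at 5 × 10^5 in 5 mL flasks overnight, then treated in 0.1% DMSO vehicle (DMSO-only control) for 12 and 24 hr. Cells were trypsinized and lysed on ice, and 100 μg protein was taken per well. Reactions used 10 mM DTT final and caspase-specific colorimetric substrate, 37°C for 1–2 hr, read at 400–405 nm. Done in triplicate.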

Series [2] deals with SKOV-3 cells. Kind of series: Cell cycle analysis by PI staining and flow cytometry. The class given is cell-based, human. On the technique in general: A flow cytometer gives signals particle by particle.
For series [3], the system named is SKOV-3 cells. Nature of the series: MTT assay of cell viability and proliferation, SKOV-3. The class given is cell-based, human. The note with it: for cytotoxicity to SKOV-3 cells relative to apigenin: ratio of IC50 values. The procedure, abridged:
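SKOV-3 cells were seeded at 5 × 10^3 cells/well in McCoy's 5A with 10% FCS, cultured overnight, then exposed to a range of concentrations, or to 0.1% DMSO control, for 24, 48 and 72 hr. MTT was added for 3 hr, formazan was dissolved in DMSO, and A560 was read. Viability was expressed relative to control, and IC50 was read from the plot of % viable cells versus concentration; three independent repeats.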
On the technique in general: Tetrazolium assays rely on reduction of a dye to a coloured formazan, in cell work by metabolically active cells.

In series [4] the test system is SKOV-3 cells. Nature of the series: Cell imaging. The class given is cell-based, human. Particulars: for morphological change of treated SKOV-3 cells: 48 hr, 200× magnification, α-mangostin 7.309 μM, apigenin 18.502 μM, doxorubicin 0.431 μM.
In a further series the test system is CCD-986Sk cells. Kind of series: MTT assay of cell viability, CCD-986Sk skin fibroblasts. The class given is cell-based, human. The note with it: for toxicity to CCD-986Sk cells: 24 hr of exposure. The procedure, abridged: as §1
The subject of another series is caspase-3. Kind of series: Caspase-3 colorimetric activity assay in treated SKOV-3 cells. The class given is cell-based, human. Particulars: α-mangostin 7.309 μM. The procedure, abridged:
as §3

For series [5], the system named is SKOV-3 ovarian cancer cells. Particulars: 0.033–1.0 mg/mL, 24 hr of exposure ref 10; cited from earlier work.
The test system of another series is ES2 ovarian cancer cells. The note with it: 0.033–1.0 mg/mL, 24 hr of exposure ref 10; cited from earlier work.
The subject of the next series is COX2. Nature of the series: RT-qPCR transcript expression in SKOV-3 cells, COX2. The class given is cell-based, human. The note with it: SKOV-3, 24 hr, 7.309 μM, p < 0.05. The procedure, abridged:
as §2

The next series has as its system NFκB. Nature of the series: RT-qPCR transcript expression in SKOV-3 cells, NFκB. The note with it: SKOV-3, 24 hr, 7.309 μM. The class given is cell-based, human.
Where [6] appears, read: Homo sapiens, SK-OV-3, 24 h, read-out: IC50 value at an incubation time of 24 hr.
The mark [7] stands for this setting: Homo sapiens, SK-OV-3, 48 h, read-out: IC50 value at an incubation time of 48 hr.
Where [8] appears, read: Homo sapiens, SK-OV-3, 72 h, read-out: IC50 value at an incubation time of 72 hr.

Like-named read-outs stand apart in the source and are kept apart here.

Turning to `CCCCCCCCC(OCCC(C)C)c1ccc2c(c1OC)/C(=N/O)C=C/C2=N\O` (stereo not shown) [(1E,4E)-6-(1-(isopentyloxy)nonyl)-5-methoxynaphthalene-1,4-dione dioxime], the IC50 in series [1] is 8.26 ± 0.22 µM.

As to `O=c1cc(-c2ccc(O)cc2)oc2cc(O)cc(O)c12` [Apigenin], the IC50 was found to be 36.9 ± 0.971 µM with WI-38 cells (Homo sapiens, WI-38, 24 h); 26.5 ± 6.02 µM in the series with SKOV-3 cells [3] (setting [6]); 21.2 ± 5.25 µM in the series with SKOV-3 cells [3] (setting [7]); 18.2 ± 3.1 µM in the series on SKOV-3 cells [3] (setting [8]). Moreover, the “concentration nontoxic to the cells” value with WI-38 cells (WI-38, 24 hr) is reported as “up to 27.753 μM”. For the same compound, the “concentration that did not affect cell growth” value with WI-38 cells (WI-38, 24 hr) lay in the range of 1156 to 2313 nM. Also, the “BCL2 transcript expression level relative to control” value in the series on BCL2 is “upregulation was significant”. Besides, the “caspase-9 level (activity) vs control” value in the series on caspase-9 was “statistically significant (p < 0.01)”. For the same compound, the “cell cycle arrest (G2/M phase)” value in the series on SKOV-3 cells [2] (SKOV-3, after 48 hr of exposure, 18.502 μM) was “likewise arrested the cells”. In addition, in the series with SKOV-3 cells [4], the “morphological change of treated SKOV-3 cells” value (“morphological change” below) is listed as “Cell shrinkage”. Moreover, the “toxicity to CCD-986Sk cells” value with CCD-986Sk cells was “nontoxic”. The compound also registered a cell survival with CCD-986Sk cells (CCD-986Sk, 24 hr, 92.510 μM) of 70%. The relative cell survival with CCD-986Sk cells (CCD-986Sk, 24 hr, 1.156–55.506 μM) turned out to be 100%.

In the case of `COc1cccc2c1C(=O)c1c(O)c3c(c(O)c1C2=O)C[C@@](O)(C(=O)CO)C[C@@H]3O[C@H]1C[C@H](N)[C@H](O)[C@H](C)O1` [Doxorubicin, reference compound], the IC50 with WI-38 cells (Homo sapiens, WI-38, 24 h) worked out at 0.604 ± 0.156 µM; in the series with SKOV-3 cells [3] (setting [6]), 0.534 ± 0.084 µM; in the series on SKOV-3 cells [3] (setting [7]), 0.343 ± 0.023 µM; with SKOV-3 cells [3] (setting [8]) it was 0.117 ± 0.008 µM. Moreover, the “caspase-3 activity vs control” value in the series on caspase-3 (SKOV-3, 24 hr, apigenin 18.502 μM, doxorubicin 0.431 μM) is “not significant”. Moreover, in the series with SKOV-3 cells [4], the “morphological change” value was “some cell blebbing”. Also, in the series with CCD-986Sk cells, the “toxicity to CCD-986Sk cells” value is recorded as “did not affect the growth”.

`CC(=O)OCON=[N+]([O-])NCC(C)C` [O^2-(acetoxymethyl)-1-(iso-butylamino)diazen-1-ium-1,2-diolate]: the effect on proliferation entry (in series [5]; with ES2 ovarian cancer cells) was “reduced the proliferation” each time.

In the case of `CC(=O)OCO/N=[N+](\[O-])NC(C)C` [O^2-(acetoxymethyl)-1-(isopropylamino)diazen-1-ium-1,2-diolate], the effect on proliferation result (in [5]; in the series with ES2 ovarian cancer cells) was “reduced the proliferation” throughout.

`COc1c(O)cc2oc3cc(O)c(CC=C(C)C)c(O)c3c(=O)c2c1CC=C(C)C` [α-Mangostin]: the IC50 with WI-38 cells (24 hr of treatment, MTT) was determined as 1.5 ± 0.464 µM; in the series with SKOV-3 cells [3] (read-out: IC50 value at an incubation time of 24 hr, SKOV-3 cells, MTT, 24 hr) it was 2.47 ± 0.338 µM; with SKOV-3 cells [3] (read-out: IC50 value at an incubation time of 48 hr, SKOV-3 cells, MTT, 48 hr), 2.98 ± 0.054 µM; in the series on SKOV-3 cells [3] (read-out: IC50 value at an incubation time of 72 hr, SKOV-3 cells, MTT, 72 hr) it was 3.06 ± 0.349 µM; with CCD-986Sk cells (read-out: IC50 value, CCD-986Sk cells, 24 hr of treatment, MTT), 9.8 ± 3.17 µM. For the same compound, in the series with caspase-3 (SKOV-3, 12 hr), the “caspase-3 activity vs control” value was “significantly (p < 0.05) increased”. The “COX2 transcript expression level relative to control” value in the series on COX2 is “upregulation was significant”. The cell cycle arrest result with SKOV-3 cells [2] (SKOV-3, after 24 hr of exposure, 7.309 μM) is “induced arrest at the G2/M phase”. Moreover, in the series on NFκB, the “NFκB transcript expression level relative to control” value is reported as “remained the same as in the control cells”. Moreover, the “cytotoxicity to SKOV-3 cells relative to apigenin” value is recorded as 10.8 fold with SKOV-3 cells [3] (24 hr) and 5.9 fold in the series with SKOV-3 cells [3] (72 hr). The “morphological change” value with SKOV-3 cells [4] was “mostly damaged”. Besides, in the series with SKOV-3 cells [4] (SKOV-3, 5 × 10^5 cells in 5 mL, T25 flasks), the “effect at the small-scale IC50 value in larger-scale cultures” value is listed as “not effective at all”. For the same compound, the “concentration safe for CCD-986Sk skin fibroblasts” value in the series with CCD-986Sk cells (24 hr) is recorded as “less than 6.091 μM”. In addition, the “cytotoxicity in CCD-986Sk cells, fold less than in SKOV-3 cells” value with CCD-986Sk cells (24 hr) is “about 4 fold”.
